Hits are enriched below; roughly 3.5% of the tested compounds scored in any of these assays.
Wnt bcat act = Wnt/beta-catenin pathway activators, primary screen, cell-based, plate reader, single point; Wnt/beta-catenin reporter cell assay, activator; activation, % at 9.35 µM; 300,000 tested, 1.2% active; in the data active = activation above about 30%, passing the limit was not always enough; inconclusive = no clear call, values can overlap the other calls
esBAF inh = Bmi1 luciferase reporter increase in mESCs, primary screen, esBAF inhibitor project, mouse ES cells, Bmi1 luciferase knock-in, single point; 24 h; 100% = twice the neutral-well signal; reporter increase, % at 12.5 µM; 350,000 tested, 2% active; in the data active = activation above about 40%; inconclusive = no clear call, values can overlap the other calls;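 also: a rise in the Bmi1 reporter signal indicates esBAF inhibition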
Env fusion inh = inhibitors of HIV-1 Env-driven cell-cell fusion, primary screen, HeLa-JRFL effector, CEM21 target cells, luciferase; inhibition, % at 12.3 µM; 360,000 tested, 1.1% active;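 active = mean replicate inhibition score of at least 50 and every replicate individually at or above 50; inconclusive = only one of the two criteria met; inactive = mean below 50 and not all replicates reaching 50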
Cneo AK release = Cryptococcus neoformans cell lysis inducers, primary screen, AK release luminescence, single concentration | C. neoformans lysis, adenylate kinase release luminescence, 4 h; normalised: neutral wells 0, clomiphene wells 100 | lysis activity, % at 15 µM | 360,000 tested, 0.2% active | AID 651654, 2012;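 active = mean lysis activity across replicates of at least 80%, whatever share of replicates individually reach that level; inactive = mean lysis activity below 80%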
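Material – log-phase Cryptococcus neoformans yeast cells · Input – 5 × 10^6 yeast cells/mL · Medium – fresh YPD growth medium · Doses – single compound concentration per well · Timing – static 4 h at 37 °C with compound, 1 h detection · Detection – adenylate kinase release luminescence · Read-out – signal increase indicating cell lysis · Control set – Clomiphene as positive lysis control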
ERAP1 HTS inh = human ERAP1 aminopeptidase inhibitors, primary screen, biochemical, single point, plate reader; AID 652197, 2013; inhibition, % at 10.7 µM; 340,000 tested, 0.15% active; Endoplasmic reticulum aminopeptidase 1 (Homo sapiens), Q9NZ08; recombinant ERAP1, Leu-AMC fluorescence, 60 min;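 active = mean replicate inhibition of at least 30%, or all replicates individually reaching that 30% level; inactive = mean below 30% and not every replicate reaching it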
Target sequence (Q9NZ08 whole entry, looked up): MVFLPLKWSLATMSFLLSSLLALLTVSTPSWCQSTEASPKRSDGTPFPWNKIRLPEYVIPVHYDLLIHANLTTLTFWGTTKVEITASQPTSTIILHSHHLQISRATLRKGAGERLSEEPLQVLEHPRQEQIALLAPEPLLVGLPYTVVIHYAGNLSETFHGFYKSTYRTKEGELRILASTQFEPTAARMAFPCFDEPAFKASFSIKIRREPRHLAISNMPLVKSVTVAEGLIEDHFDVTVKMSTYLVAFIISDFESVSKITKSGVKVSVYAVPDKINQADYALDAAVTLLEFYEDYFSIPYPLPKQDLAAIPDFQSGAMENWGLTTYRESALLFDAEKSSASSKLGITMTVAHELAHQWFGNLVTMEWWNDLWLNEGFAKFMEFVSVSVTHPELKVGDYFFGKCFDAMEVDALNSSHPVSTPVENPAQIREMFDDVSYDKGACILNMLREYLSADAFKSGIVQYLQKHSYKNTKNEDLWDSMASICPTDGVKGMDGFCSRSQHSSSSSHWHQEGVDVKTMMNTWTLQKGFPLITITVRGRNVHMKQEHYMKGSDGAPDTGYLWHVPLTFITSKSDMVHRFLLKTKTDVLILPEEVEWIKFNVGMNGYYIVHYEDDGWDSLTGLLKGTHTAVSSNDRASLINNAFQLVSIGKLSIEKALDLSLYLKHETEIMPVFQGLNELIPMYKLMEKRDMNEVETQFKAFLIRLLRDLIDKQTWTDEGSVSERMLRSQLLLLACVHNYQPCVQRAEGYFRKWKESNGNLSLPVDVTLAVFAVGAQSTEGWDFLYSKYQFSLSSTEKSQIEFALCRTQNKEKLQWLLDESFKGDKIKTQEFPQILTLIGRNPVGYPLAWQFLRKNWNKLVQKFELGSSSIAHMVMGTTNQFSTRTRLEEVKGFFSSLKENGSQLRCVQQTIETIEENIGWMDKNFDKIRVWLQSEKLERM
MITF act = activators of MITF-driven TRPM1 promoter reporter, primary screen, cell-based, SK-MEL-5, luciferase, single point; SK-MEL-5 TRPM1-promoter luciferase, 24 h; % of positive control, neutral wells = 0; activation, % at 12.5 µM; 300,000 tested, 0.75% active;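 active = mean activation of at least 80% with every replicate also reaching 80%; inconclusive = mean reaches 80% but some replicate falls short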
A number is an active result; n = inactive; u = inconclusive; x = no result given.

SMILES	Wnt bcat act	esBAF inh	Env fusion inh	Cneo AK release	ERAP1 HTS inh	MITF act
O=C(Nc1ccc([N+](=O)[O-])cc1)N1CCc2ccccc2C1	n	50.8	n	n	n	n
O=C(NCC[C@@H]1CC[C@@H](NC(=O)c2cccnc2)[C@H](CO)O1)Nc1ccc(C(F)(F)F)cc1	x	54	n	n	n	x
CC(C)CNC(=O)CSc1nc2nn(-c3ccccc3)c(=O)c-2c2n1CCCCC2	39.9	x	n	x	n	n
Cc1cccc(N(O)C(=O)Nc2cccc(Cl)c2)c1	n	51	n	n	n	x
COc1ccc(C(=O)CNc2ccccc2C#N)cc1	n	50	n	n	n	n
COc1cc2c(=O)c(-c3ccc(O)cc3)coc2cc1OC1OC(CO)C(O)C(O)C1O (stereo unspecified)	n	n	n	n	n	n
O=C(NOCc1ccccc1)c1ccccc1	32.0	n	n	n	n	n
CCNC(=O)C[C@@H]1CC[C@H](NC(=O)NC2CCCCC2)[C@@H](CO)O1	x	n	n	n	n	x
COc1ccccc1NS(=O)(=O)c1cccc(NC(=O)NCCCl)c1	n	x	n	x	n	n
CCOc1ccc(CCNC(=O)/C=C/c2ccco2)cc1OCC	34.3	n	n	n	n	n
CCc1nnc(NS(=O)(=O)c2ccc(N)cc2)s1	79	n	n	n	n	n
CCOC(=O)C1(Cc2cccc(OC)c2)CCCN(C(=O)CSC)C1 (stereo unspecified)	n	58.6	n	n	n	x
CCC(=O)N1C[C@@H](C)[C@H](OC)CN(C)C(=O)c2ccc(NC(=O)c3ccccc3)cc2OC[C@H]1C	x	n	n	n	n	x
COc1ccc(COC(=O)NC2CCN(S(=O)(=O)c3ccc(OC)cc3)CC2)cc1	n	n	56.3	n	x	n
CCn1c(CNC(C)=O)nnc1SCC(=O)c1ccc(Br)cc1	x	n	x	n	x	n
COc1ccc(S(=O)(=O)N(C)C[C@H]2Oc3ccc(NS(C)(=O)=O)cc3CC(=O)N([C@H](C)CO)C[C@H]2C)cc1	x	n	n	n	n	x
C[C@@H]1CN([C@@H](C)CO)S(=O)(=O)c2ccc(C#CC3CC3)cc2O[C@@H]1CN(C)CC1CC1	x	n	n	n	n	x
Cc1ccc(-c2csc(NC(=O)CSC3=NCCS3)n2)cc1	n	44.9	n	n	x	x
C[C@@H]1CCCCO[C@H](CN(C)Cc2ccc(C(=O)Nc3ccccc3N)cc2)[C@@H](C)CN([C@@H](C)CO)C(=O)c2cc(NS(=O)(=O)c3ccc(Cl)cc3)ccc2O1	x	n	n	n	n	x
C=CC[C@]1(C(=O)NCc2ccccc2)N=C(c2ccc(OCCCO)cc2)O[C@H]1c1ccccc1	x	x	n	n	n	x
C=CCn1nnnc1SCC(=O)Nc1cccc(C(F)(F)F)c1	n	n	n	n	103	n
O=c1[nH]cnc2sc(-c3ccccc3)cc12	n	49	n	n	n	n
O=C(c1cc(-c2cccc(Cl)c2)on1)N1CCOCC1	n	44.3	n	n	n	100.5
CCc1ccc(OCC(=O)O/N=C(\N)c2ccccn2)cc1	48	x	n	n	n	x
COc1cc2sc3cc(NCc4ccc(C)o4)ccc3c(=O)c2cc1OC	u	x	n	n	n	109
SMILES	Wnt bcat act	esBAF inh	Env fusion inh	Cneo AK release	ERAP1 HTS inh	MITF act
Cc1ccc(-c2c3c(nc4sc(C(N)=O)c(N)c24)CCC3)cc1	x	x	x	x	x	n
C=CCOc1c(Br)cc(/C=N/Nc2ccc(C(=O)O)cc2)cc1OCC	n	x	n	x	n	105
CCOc1ccc(C(=O)c2cccs2)cc1	n	48	n	n	x	n
O=C(CNC(=O)c1sc2ccccc2c1Cl)NC1CC1	n	n	n	n	n	n
CCOc1ccccc1N1CCN(C(=O)C2=CC=CN3CCS(=O)(=O)N=C23)CC1	n	n	n	n	56	n
COCCCN(C(=O)c1ccccc1)c1nc(-c2ccc(OC)cc2)cs1	n	n	n	n	n	x
CCOC(=O)c1ccc2c(c1)NCc1cccc(OC)c1O2	n	58.1	n	n	n	n
N=c1ccn(CC(=O)c2ccc(-c3ccccc3)cc2)cc1	n	x	69	x	n	n
COc1ccc(C2CC(c3ccccc3)=NN2C(=O)c2cccs2)cc1 (stereo unspecified)	x	46.8	u	n	x	n
c1ccc(OCCSc2nnnn2-c2ccccc2)cc1	x	n	x	n	x	90
O=C(Nc1cccnc1)c1ccc(Oc2ccccc2)cc1	40.8	53.6	n	n	x	n
CN(C)C(=O)c1ccc(-c2ccc([C@H]3[C@H]4CN(C(=O)C5CCCCC5)CC(=O)N4[C@H]3CO)cc2)cc1	x	x	x	x	n	x
Cc1nc2c(-c3ccc(Cl)cc3)cnn2c(N)c1-c1ccc(F)cc1	n	n	n	n	n	x
CC1CCCC(C)N1CCCNC(=O)c1ccc2nc(N3CCCCC3)sc2c1 (stereo unspecified)	n	72.1	n	n	n	x
COc1ccc(NC(=O)N2CC(=O)N3[C@H](CO)[C@@H](c4ccc(/C=C/c5ccccc5)cc4)[C@@H]3C2)cc1	x	x	x	x	n	x
C/C=C/c1ccc([C@@H]2[C@H](C#N)N(C(=O)NC3CCCC3)[C@H]2CO)cc1	x	n	n	n	n	x
COc1cccc(NC(=O)NCc2ccccn2)c1	37.4	n	n	n	n	n
C/C(N)=C(/C#N)C(=O)CSc1nnc(Nc2ccccc2C)s1	x	x	x	x	x	n
CC(C)(C)OC(=O)NCCCC[C@H](NC(=O)c1[nH]cnc1C(=O)Nc1ccc(CNC(=O)OC(C)(C)C)cc1)C(=O)OC(C)(C)C	n	x	72	x	n	x
Cc1cc(C)nc(Nc2n[nH]c(C)n2)n1	n	x	n	x	n	n
C[C@@H]1CCCCO[C@H](CN(C)Cc2ccncc2)[C@@H](C)CN([C@H](C)CO)C(=O)c2cc(N(C)C)ccc2O1	n	n	n	109.5	n	x
C[C@H]1CN([C@@H](C)CO)C(=O)c2cc(C#CCC3CCCC3)cnc2O[C@H]1CN(C)Cc1ccccn1	x	n	n	n	n	x
C=CCn1c(SCC(=O)N2CC(C)OC(C)C2)nnc1-c1ccncc1 (stereo unspecified)	n	n	n	n	49	n
O=C(NCc1cccs1)c1cc2c(s1)-c1ccccc1OC2	n	68	n	n	n	x
CCCN1[C@H](C(=O)NCCc2cn(C)cn2)[C@@H](CO)[C@@H]2Cn3c(ccc(-c4ccccc4)c3=O)[C@@H]21	x	n	x	n	n	x
SMILES	Wnt bcat act	esBAF inh	Env fusion inh	Cneo AK release	ERAP1 HTS inh	MITF act
CCCC(=O)Nc1ccc2c(c1)C(=O)N(C)[C@@H]1CC[C@H](CC(=O)NCC3CCCCC3)O[C@@H]1CO2	x	n	n	n	n	x
CC1C(O)=C(c2nc3ccccc3[nH]2)C(=N)N1c1ccccc1 (stereo unspecified)	x	48	n	n	x	n
COc1ccc(CCOC(=O)c2ccc(NC(=O)CC#N)cc2)cc1	n	n	n	n	n	n
CC(C)CC#Cc1ccc([C@H]2[C@H]3CN(C(=O)Nc4ccc(F)cc4)CC(=O)N3[C@H]2CO)cc1	x	x	x	x	n	x
COc1ccc(C2=Nc3ccccc3N(C(=O)c3ccc4ncccc4c3)C2C(=O)NC2CCCC2)cc1 (stereo unspecified)	u	x	n	x	n	x
CCOCC(=O)Nc1c(C(=O)N2CCN(c3ncccn3)CC2)oc2ccccc12	n	n	n	n	n	n
C[C@H]1CN([C@@H](C)CO)C(=O)c2cccc(NC(=O)C3CCCCC3)c2O[C@@H]1CN(C)C(=O)Nc1ccc2c(c1)OCO2	x	n	x	n	n	x
COc1ccc(/C=C2\SC(=O)N(CCCC(=O)Nc3cc(Cl)ccc3C(=O)O)C2=O)cc1	n	x	61	x	n	n

Assay outcomes as filed in PubChem.
